The values below come from ChEMBL document CHEMBL1134108, “Expedited discovery of second generation NK-1 antagonists: identification of a nonbasic aryloxy substituent” (Bioorg Med Chem Lett, 2001).

Data set [1] in a line: Bioavailability in dog. It is filed as ADME, organism-based, Canis lupus familiaris. As to conditions: in vivo.
The species entered for data set [2] is Canis familiaris. Put plainly: In vitro microsome stability tested in dog liver expressed as percent remaining […]. Particulars: Canis lupus familiaris. It is filed as functional.
In data set [3] the target is T1, Substance-P receptor (Homo sapiens, UniProt P25103). The experiment in a line: In vitro inhibition of binding of [125I]Bolton-Hunter SP to Tachykinin receptor 1 in human IM-9 cell line. The format is cell-based.
T1 sequence (P25103 whole entry): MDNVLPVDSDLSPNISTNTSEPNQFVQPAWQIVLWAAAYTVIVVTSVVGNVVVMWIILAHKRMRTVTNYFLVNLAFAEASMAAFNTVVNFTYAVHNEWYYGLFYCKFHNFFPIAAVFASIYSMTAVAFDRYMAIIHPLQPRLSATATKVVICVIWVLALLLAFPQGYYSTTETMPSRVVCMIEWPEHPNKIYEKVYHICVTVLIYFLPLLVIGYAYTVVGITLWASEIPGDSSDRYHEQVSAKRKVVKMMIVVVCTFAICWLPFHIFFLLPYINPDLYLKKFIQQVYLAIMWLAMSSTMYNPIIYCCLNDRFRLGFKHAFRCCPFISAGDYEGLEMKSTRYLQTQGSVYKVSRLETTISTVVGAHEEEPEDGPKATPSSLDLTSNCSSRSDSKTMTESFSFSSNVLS
Data set [4] concerns the target T1, Substance-P receptor. The experiment in a line: In vitro inhibition of binding of [125I]Bolton-Hunter SP to Tachykinin receptor 1 in human IM-9 cell line at a concentration of 10 nM. It is filed as cell-based. A digest of the protocol:
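Single-point screen at 10 nM test compound, run in triplicate, measuring displacement of [125I]Bolton-Hunter SP binding on human IM-9 cells expressing NK-1 receptors.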

By bioavailability is commonly meant the share of a dose that reaches the circulation, judged against a reference dose that is usually intravenous. Low readings indicate little systemic uptake, high ones much systemic uptake. Consider `CC(=O)N(Cc1ccccc1Cl)C[C@@H](Cc1c[nH]c2ccccc12)NC(=O)COc1ccc(-n2ccnc2)cc1`, for which, in data set [1], the bioavailability was found to be 36%. The molecule further gave a Remaining in data set [2] of 96%. A word on the IC50: it is the point on the concentration scale where inhibition reaches its midpoint. In turn, `COc1ccccc1CN(C[C@@H](Cc1c[nH]c2ccccc12)NC(=O)COc1ccc(CO)cc1)C(C)=O` yielded a bioavailability in data set [1] of 17%. Moreover, in data set [2], the Remaining came to 28%. This molecule registered an IC50 in data set [3] of 0.43 nM. A word on the inhibition: it is the share of the control response that was lost under treatment. On to `COc1ccccc1CC(=O)NC(Cc1c[nH]c2ccccc12)CN(Cc1ccccc1OC)C(C)=O` (configuration not stated), for which, in data set [4], the inhibition came to 23%.

Molecule `COc1ccccc1CN(C[C@@H](Cc1c[nH]c2ccccc12)NC(=O)COc1ccc(-c2csnn2)cc1)C(C)=O` gave a bioavailability in data set [1] of 47%. In data set [2], this molecule displayed a Remaining of 67%. Also, the IC50 in data set [3] was 0.98 nM. As to `COc1ccccc1CN(CC(Cc1c[nH]c2ccccc12)NC(=O)Cc1ccc(O)cc1)C(C)=O` (configuration not stated), the inhibition in data set [4] turned out to be 25%.

With `COc1ccccc1CN(CC(Cc1c[nH]c2ccccc12)NC(=O)CCC(=O)c1ccc(Cl)cc1)C(C)=O` (configuration not stated), the inhibition in data set [4] came to 49%.

In data set [4], `COc1cccc(OCC(=O)NC(Cc2c[nH]c3ccccc23)CN(Cc2ccccc2OC)C(C)=O)c1` (configuration not stated) displayed an inhibition of 3%.

In turn, `COc1ccc(C(=O)CCC(=O)NC(Cc2c[nH]c3ccccc23)CN(Cc2ccccc2OC)C(C)=O)cc1` (configuration not stated) showed an inhibition in data set [4] of 63%. Further, the IC50 in data set [3] is 3.3 nM. In the case of `COc1ccccc1CN(CC(Cc1c[nH]c2ccccc12)NC(=O)c1ccccc1)C(C)=O` (configuration not stated), in data set [4], the inhibition was found to be 0%. For `COc1ccccc1CN(CC(Cc1c[nH]c2ccccc12)NC(=O)Cc1ccccc1)C(C)=O` (configuration not stated), in data set [4], the inhibition turned out to be 18%.

`COc1ccc(CC(=O)NC(Cc2c[nH]c3ccccc23)CN(Cc2ccccc2OC)C(C)=O)cc1` (configuration not stated) gave an inhibition in data set [4] of 81%. The IC50 in data set [3] stood at 9.7 nM. For `COc1ccccc1CN(CC(Cc1c[nH]c2ccccc12)NC(=O)COc1ccccc1OC)C(C)=O` (configuration not stated), the inhibition in data set [4] is 42%. In data set [3], the IC50 came out at 24 nM.

`COc1ccccc1CN(CC(Cc1c[nH]c2ccccc12)NC(=O)CCC(=O)c1ccc(F)cc1)C(C)=O` (configuration not stated) came in with an inhibition in data set [4] of 66%. The molecule further yielded an IC50 in data set [3] of 6 nM. As to `COc1ccccc1CN(CC(Cc1c[nH]c2ccccc12)NC(=O)CSc1ccccn1)C(C)=O` (configuration not stated), in data set [4], the inhibition turned out to be 41%. This molecule showed an IC50 in data set [3] of 10.8 nM. In data set [4], `COc1ccccc1CN(CC(Cc1c[nH]c2ccccc12)NC(=O)COc1ccc(CO)cc1)C(C)=O` (configuration not stated) yielded an inhibition of 87%. Moreover, the IC50 in data set [3] is 0.82 nM. Consider `COc1ccc(C(=O)NC(Cc2c[nH]c3ccccc23)CN(Cc2ccccc2OC)C(C)=O)cc1` (configuration not stated), for which, in data set [4], the inhibition came to 13%. Molecule `COc1ccccc1CN(CC(Cc1c[nH]c2ccccc12)NC(=O)Cc1ccccc1Cl)C(C)=O` (configuration not stated) yielded an inhibition in data set [4] of 30%. For the molecule `COc1ccccc1CN(CC(Cc1c[nH]c2ccccc12)NC(=O)COc1ccc(C(C)=O)cc1)C(C)=O` (configuration not stated), the inhibition in data set [4] is 68%. Further, in data set [3], the IC50 was 3.5 nM.

In data set [4], `COc1ccccc1CN(CC(Cc1c[nH]c2ccccc12)NC(=O)CCc1ccccc1)C(C)=O` (configuration not stated) registered an inhibition of 20%.

Molecule `COc1ccccc1CN(CC(Cc1c[nH]c2ccccc12)NC(=O)COc1ccc(O)cc1)C(C)=O` (configuration not stated) showed an inhibition in data set [4] of 59%. Further, in data set [3], the IC50 came out at 3.2 nM. Turning to `COc1ccccc1CN(C[C@@H](Cc1c[nH]c2ccccc12)NC(=O)CN1CCC(N2CCCCC2)CC1)C(C)=O` [LANEPITANT], the bioavailability in data set [1] turned out to be 9%. On to `COc1ccccc1CN(CC(Cc1c[nH]c2ccccc12)NC(=O)COc1ccc(Cl)cc1)C(C)=O` (configuration not stated), for which the inhibition in data set [4] was 19%. The molecule `COc1cccc(CC(=O)NC(Cc2c[nH]c3ccccc23)CN(Cc2ccccc2OC)C(C)=O)c1` (configuration not stated) displayed an inhibition in data set [4] of 22%. With `COc1ccccc1CN(C[C@@H](Cc1c[nH]c2ccccc12)NC(=O)COc1ccc(-n2ccnc2)cc1)C(C)=O`, the bioavailability in data set [1] was found to be 14%. The molecule also yielded a Remaining in data set [2] of 87%. The same molecule gave an IC50 in data set [3] of 0.48 nM.

Regarding `COc1ccccc1CN(C[C@@H](Cc1c[nH]c2ccccc12)NC(=O)CCC(=O)c1ccccc1)C(C)=O`, the inhibition in data set [4] was determined as 20%. This molecule also registered an IC50 in data set [3] of 34 nM. Take `COc1ccccc1CN(CC(Cc1c[nH]c2ccccc12)NC(=O)c1ccccc1Cl)C(C)=O` (configuration not stated): the inhibition in data set [4] turned out to be 0%. On to `COc1ccccc1CN(CC(Cc1c[nH]c2ccccc12)NC(=O)Cc1ccc2c(c1)OCCO2)C(C)=O` (configuration not stated), for which, in data set [4], the inhibition turned out to be 46%. The same molecule yielded an IC50 in data set [3] of 8.3 nM. Taken in the same sequence, the figures for `COc1ccc(OCC(=O)NC(Cc2c[nH]c3ccccc23)CN(Cc2ccccc2OC)C(C)=O)cc1` (configuration not stated) were 52% and 10.2 nM. As for `CCOCC(=O)NC(Cc1c[nH]c2ccccc12)CN(Cc1ccccc1OC)C(C)=O` (configuration not stated), the inhibition in data set [4] was 4%.
